{"source": "ChEMBL document CHEMBL5126614", "about": "(ACS Med Chem Lett, 2022)", "key": {"Rhesus monkey [1]": {"system": "Rhesus monkey", "experiment": "Anti-obesity activity in type 2 diabetes rhesus monkey model assessed as increase in fasting ketone beta-hydroxybutyrate level at 3 ug/kg, sc qd for 3 weeks and measured on day 22 relative to control", "details": "dose 3 µg/kg, time 22 day"}, "Rhesus monkey [2]": {"system": "Rhesus monkey", "experiment": "Antidiabetic activity in type 2 diabetes rhesus monkey model assessed as reduction in fasting insulin level at 3 ug/kg, sc qd for 3 weeks and measured on day 22 relative to control", "type": "functional, Macaca mulatta", "set-up": "scale not given: the % may be the effect or the level left", "details": "dose 3 µg/kg, time 22 day", "how_it_was_run": "(§1)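 Type 2 diabetic rhesus monkeys received daily dosing for 3 weeks, alongside vehicle and a liraglutide benchmark at 30 μg/kg. Fasting plasma glucose was compared with baseline or vehicle, and fasting insulin with vehicle.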"}, "[3]": {"experiment": "Tmax in rhesus monkey at 0.05 mg/kg, sc by LC-MS analysis", "type": "ADME, organism-based, Macaca mulatta", "details": "in vivo", "how_it_was_run": "(§2)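 Single IV or SC dose in male Wistar Han naïve rats and in rhesus monkeys, n = 3 animals per group. Peptide formulated in mannitol buffer (5% mannitol, 5 mM sodium phosphate, pH 8). Plasma concentration–time profiles were measured and peptide levels quantified by LCMS assay.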"}, "[4]": {"experiment": "Solubility of compound at pH 3 to 5", "type": "physicochemical", "details": "buffer"}, "[5]": {"experiment": "Bioavailability in Wistar-Han rat at 0.2 mg/kg, sc by LC-MS analysis", "type": "ADME, organism-based", "details": "in vivo", "how_it_was_run": "as §2"}, "[6]": {"experiment": "Solubility of compound at pH 7", "type": "physicochemical", "details": "buffer"}, "[7]": {"experiment": "Volume of distribution at steady state in Wistar-Han rat at 0.1 mg/kg, iv by LC-MS analysis", "type": "ADME, organism-based", "details": "in vivo, read-out: Vdss", "how_it_was_run": "as §2"}, "Rhesus monkey [8]": {"system": "Rhesus monkey", "experiment": "Antidiabetic activity in type 2 diabetes rhesus monkey model assessed as HOMA-IR at 3 ug/kg, sc qd for 3 weeks and measured on day 22 (reference value: 9.6 +/- 1.9)", "type": "functional, Macaca mulatta", "details": "dose 3 µg/kg, time 22 day"}, "Homo sapiens": {"organism": "Homo sapiens", "experiment": "Selectivity ratio of EC50 for human GCGR expressed in frozen cells to EC50 for human GLP1R expressed in frozen cells", "type": "cell-based"}, "[9]": {"experiment": "Terminal half life in rhesus monkey at 0.01 mg/kg, iv by LC-MS analysis", "type": "ADME, organism-based, Macaca mulatta", "details": "in vivo, read-out: beta t1/2 (converted)", "how_it_was_run": "as §2"}, "[10]": {"experiment": "Cmax in Wistar-Han rat at 0.2 mg/kg, sc by LC-MS analysis", "type": "ADME, organism-based", "set-up": "dose 0.2 mg/kg, route sc", "details": "in vivo", "how_it_was_run": "as §2"}, "[11]": {"experiment": "Plasma clearance in Wistar-Han rat at 0.1 mg/kg, iv by LC-MS analysis", "type": "ADME, organism-based", "how_it_was_run": "as §2"}, "[12]": {"experiment": "AUC (0 to infinity) in rhesus monkey at 0.05 mg/kg, sc by LC-MS analysis", "type": "ADME, organism-based, Macaca mulatta", "set-up": "time infinity, dose 0.05 mg/kg, route sc", "details": "in vivo", "how_it_was_run": "as §2"}, "Dipeptidyl peptidase 4": {"molecular_target": "Dipeptidyl peptidase 4 (Homo sapiens, UniProt P27487)", "sequence (P27487 whole entry)": "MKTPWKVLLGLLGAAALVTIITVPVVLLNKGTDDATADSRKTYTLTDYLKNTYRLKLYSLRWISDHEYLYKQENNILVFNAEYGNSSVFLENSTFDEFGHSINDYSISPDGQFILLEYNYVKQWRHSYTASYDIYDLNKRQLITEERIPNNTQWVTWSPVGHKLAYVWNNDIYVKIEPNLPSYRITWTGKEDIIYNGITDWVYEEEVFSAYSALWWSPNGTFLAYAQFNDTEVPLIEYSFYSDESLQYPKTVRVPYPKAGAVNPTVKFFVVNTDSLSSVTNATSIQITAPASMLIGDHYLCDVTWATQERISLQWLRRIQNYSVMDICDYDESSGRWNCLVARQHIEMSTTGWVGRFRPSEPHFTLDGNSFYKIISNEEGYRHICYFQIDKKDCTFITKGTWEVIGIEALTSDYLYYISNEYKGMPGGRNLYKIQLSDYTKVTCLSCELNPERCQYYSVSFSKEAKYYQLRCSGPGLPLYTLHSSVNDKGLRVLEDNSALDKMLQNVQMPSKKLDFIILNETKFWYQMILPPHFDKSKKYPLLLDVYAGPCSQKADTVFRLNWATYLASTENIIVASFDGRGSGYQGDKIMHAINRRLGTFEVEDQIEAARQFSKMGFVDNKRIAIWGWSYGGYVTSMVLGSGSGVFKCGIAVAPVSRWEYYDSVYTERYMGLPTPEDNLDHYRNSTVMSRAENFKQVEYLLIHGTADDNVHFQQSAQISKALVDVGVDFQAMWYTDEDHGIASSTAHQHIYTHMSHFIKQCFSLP", "experiment": "Stability of compound assessed as DPP4 (unknown origin)-mediated hydrolysis", "type": "ADME", "how_it_was_run": "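Peptide incubated overnight at 37 °C with DPP-IV enzyme. Stability judged by receptor bioactivity measured after incubation.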"}, "[13]": {"experiment": "Tmax in Wistar-Han rat at 0.2 mg/kg, sc by LC-MS analysis", "type": "ADME, organism-based", "details": "in vivo", "how_it_was_run": "as §2"}, "Rhesus monkey [14]": {"system": "Rhesus monkey", "experiment": "Anti-obesity activity in type 2 diabetes rhesus monkey model assessed as increase in free fatty acid level at 3 ug/kg, sc qd for 3 weeks and measured on day 22 relative to control", "type": "functional, Macaca mulatta", "details": "dose 3 µg/kg, time 22 day"}, "[15]": {"experiment": "Bioavailability in rhesus monkey at 0.05 mg/kg, sc by LC-MS analysis", "type": "ADME, organism-based, Macaca mulatta", "details": "in vivo", "how_it_was_run": "as §2"}, "Rhesus monkey [16]": {"system": "Rhesus monkey", "experiment": "Potency index, ratio of compound to liraglutide anti-obesity activity in type 2 diabetes rhesus monkey model assessed as reduction in body weight", "type": "functional, Macaca mulatta"}, "[17]": {"experiment": "AUC (0 to infinity) in rhesus monkey at 0.01 mg/kg, iv by LC-MS analysis", "type": "ADME, organism-based, Macaca mulatta", "set-up": "time infinity, dose 0.01 mg/kg, route iv", "details": "in vivo", "how_it_was_run": "as §2"}, "Rhesus monkey [18]": {"system": "Rhesus monkey", "experiment": "Antidiabetic activity in type 2 diabetes rhesus monkey model assessed as increase in total adiponectin level at 3 ug/kg, sc qd for 3 weeks and measured on day 22", "details": "Macaca mulatta, dose 3.0 µg/kg, time 22.0 day"}, "[19]": {"experiment": "AUC (0 to infinity) in Wistar-Han rat at 0.2 mg/kg, sc by LC-MS analysis", "type": "ADME, organism-based", "set-up": "time infinity, dose 0.2 mg/kg, route sc", "details": "in vivo", "how_it_was_run": "as §2"}, "[20]": {"experiment": "Toxicity in rat", "details": "in vivo"}, "[21]": {"experiment": "Elimination half life in Wistar-Han rat at 0.1 mg/kg, iv by LC-MS analysis", "type": "ADME, organism-based", "details": "in vivo, read-out: beta t1/2 (converted)", "how_it_was_run": "as §2"}, "[22]": {"experiment": "Volume of distribution at steady state in rhesus monkey at 0.01 mg/kg, iv by LC-MS analysis", "type": "ADME, organism-based, Macaca mulatta", "details": "in vivo, read-out: Vdss", "how_it_was_run": "as §2"}, "[23]": {"experiment": "Plasma clearance in rhesus monkey at 0.01 mg/kg, iv by LC-MS analysis", "type": "ADME, organism-based, Macaca mulatta", "how_it_was_run": "as §2"}, "[24]": {"experiment": "Solubility of compound at pH 8", "type": "physicochemical", "details": "buffer"}, "Rhesus monkey [25]": {"system": "Rhesus monkey", "experiment": "Anti-obesity activity in type 2 diabetes rhesus monkey model assessed as reduction in cumulative food intake at 3 ug/kg, sc qd for 3 weeks and measured daily for 21 days relative to baseline", "type": "functional, Macaca mulatta", "set-up": "scale not given: the % may be the effect or the level left", "details": "dose 3 µg/kg"}, "Rhesus monkey [26]": {"system": "Rhesus monkey", "experiment": "Antidiabetic activity in type 2 diabetes rhesus monkey model assessed as reduction in fasting glucose level at 3 ug/kg, sc qd for 3 weeks and measured on day 22 by intravenous glucose tolerance test", "type": "functional, organism-based", "details": "Macaca mulatta, dose 3.0 µg/kg, time 22.0 day", "how_it_was_run": "as §1"}, "[27]": {"experiment": "Toxicity in rhesus monkey", "set-up": "species or system Macaca mulatta", "details": "in vivo"}, "[28]": {"experiment": "AUC (0 to infinity) in Wistar-Han rat at 0.1 mg/kg, iv by LC-MS analysis", "type": "ADME, organism-based", "set-up": "time infinity, dose 0.1 mg/kg, route iv", "details": "in vivo", "how_it_was_run": "as §2"}, "[29]": {"experiment": "Cmax in rhesus monkey at 0.05 mg/kg, sc by LC-MS analysis", "type": "ADME, organism-based, Macaca mulatta", "set-up": "dose 0.05 mg/kg, route sc", "details": "in vivo", "how_it_was_run": "as §2"}, "Rhesus monkey [30]": {"system": "Rhesus monkey", "experiment": "Anti-obesity activity in type 2 diabetes rhesus monkey model assessed as increase in FGF21 expression at 3 ug/kg, sc qd for 3 weeks and measured on day 22 relative to baseline", "type": "functional, Macaca mulatta", "details": "dose 3 µg/kg, time 22 day"}, "[31]": {"experiment": "Agonist activity at rhesus monkey GCGR", "set-up": "species or system Macaca mulatta"}, "[32]": {"experiment": "Agonist activity at rhesus monkey GLP1R", "set-up": "species or system Macaca mulatta"}, "Rhesus monkey [33]": {"system": "Rhesus monkey", "experiment": "Potency index, ratio of compound to liraglutide anti-obesity activity in type 2 diabetes rhesus monkey model assessed as […] in FGF21 expression", "type": "functional, Macaca mulatta"}, "Rhesus monkey [34]": {"system": "Rhesus monkey", "experiment": "Anti-obesity activity in type 2 diabetes rhesus monkey model assessed as weight loss at 3 ug/kg, sc qd for 3 weeks relative to control", "type": "functional, Macaca mulatta", "details": "dose 3 µg/kg"}, "Macaca mulatta": {"organism": "Macaca mulatta", "experiment": "Selectivity ratio of EC50 for rhesus monkey GCGR to EC50 for rhesus monkey GLP1R"}}, "note": "The source made the active and inactive calls. The calls are words filed in the database; no cut-off is given here.", "data": [{"smiles": "CCCCCCCCCCCCCCCC(=O)N[C@@H](CCC(=O)N[C@@H](CCC(=O)NCCCC[C@H](NC(=O)[C@H](CC(=O)O)NC(=O)[C@H](CO)NC(=O)[C@@H](NC(=O)[C@H](Cc1ccccc1)NC(=O)[C@@H](NC(=O)CNC(=O)[C@H](CCC(N)=O)NC(=O)[C@@H](CO)NC(=O)[C@@H](N)Cc1cnc[nH]1)[C@@H](C)O)[C@@H](C)O)C(=O)N[C@@H](CO)C(=O)N[C@@H](CCCCN)C(=O)N[C@@H](Cc1ccc(O)cc1)C(=O)N[C@@H](CC(C)C)C(=O)N[C@@H](CC(=O)O)C(=O)N[C@@H](C)C(=O)N[C@@H](CCCNC(=N)N)C(=O)N[C@@H](C)C(=O)N[C@@H](C)C(=O)N[C@@H](CCC(N)=O)C(=O)N[C@@H](CC(=O)O)C(=O)N[C@@H](Cc1ccccc1)C(=O)N[C@H](C(=O)N[C@@H](CCC(N)=O)C(=O)N[C@@H](Cc1c[nH]c2ccccc12)C(=O)N[C@@H](CC(C)C)C(=O)N[C@@H](CC(C)C)C(=O)N[C@@H](CC(=O)O)C(=O)N[C@H](C(N)=O)[C@@H](C)O)C(C)C)C(=O)O)C(=O)O", "values": [{"measurement": "fold change (FC)", "setting": "Rhesus monkey [1]", "value": 4}, {"measurement": "Activity", "setting": "Rhesus monkey [2]", "value": 50, "unit": "%"}, {"measurement": "Tmax", "setting": "[3]", "value": 18, "unit": "h"}, {"measurement": "solubility", "setting": "[4]", "value": "Insoluble"}, {"measurement": "bioavailability", "setting": "[5]", "value": 18, "unit": "%"}, {"measurement": "solubility", "setting": "[6]", "value": "> 20", "unit": "mg/mL"}, {"measurement": "Vd", "setting": "[7]", "value": 0.1, "unit": "L/kg"}, {"measurement": "Activity", "setting": "Rhesus monkey [8]", "value": 9.6}, {"measurement": "Ratio EC50", "setting": "Homo sapiens", "value": 0.9}, {"measurement": "half-life", "setting": "[9]", "value": 16, "unit": "h"}, {"measurement": "Cmax", "setting": "[10]", "value": 25, "unit": "nM"}, {"measurement": "clearance", "setting": "[11]", "value": 0.42, "unit": "mL/min/kg"}, {"measurement": "AUC(0-inf)", "setting": "[12]", "value": 1.25, "unit": "µM·h"}, {"measurement": "Stability", "setting": "Dipeptidyl peptidase 4", "value": "Stable"}, {"measurement": "Tmax", "setting": "[13]", "value": 5.3, "unit": "h"}, {"measurement": "Activity", "setting": "Rhesus monkey [14]", "value": 63, "unit": "%"}, {"measurement": "bioavailability", "setting": "[15]", "value": 63, "unit": "%"}, {"measurement": "fold change (FC)", "setting": "Rhesus monkey [16]", "value": 2}, {"measurement": "AUC(0-inf)", "setting": "[17]", "value": 0.4, "unit": "µM·h"}, {"measurement": "Activity", "setting": "Rhesus monkey [18]", "value": "Active"}, {"measurement": "AUC(0-inf)", "setting": "[19]", "value": 0.37, "unit": "µM·h"}, {"measurement": "Activity", "setting": "[20]", "value": "Non-Toxic"}, {"measurement": "half-life", "setting": "[21]", "value": 3, "unit": "h"}, {"measurement": "Vd", "setting": "[22]", "value": 0.16, "unit": "L/kg"}, {"measurement": "clearance", "setting": "[23]", "value": 0.12, "unit": "mL/min/kg"}, {"measurement": "solubility", "setting": "[24]", "value": "> 80", "unit": "mg/mL"}, {"measurement": "Activity", "setting": "Rhesus monkey [25]", "value": 30, "unit": "%"}, {"measurement": "Activity", "setting": "Rhesus monkey [26]", "value": "Active"}, {"measurement": "Activity", "setting": "[27]", "value": "Non-Toxic"}, {"measurement": "AUC(0-inf)", "setting": "[28]", "value": 1.05, "unit": "µM·h"}, {"measurement": "Cmax", "setting": "[29]", "value": 30, "unit": "nM"}, {"measurement": "fold change (FC)", "setting": "Rhesus monkey [30]", "value": ">3"}, {"measurement": "EC50", "setting": "[31]", "value": 7, "unit": "pM"}, {"measurement": "EC50", "setting": "[32]", "value": 9, "unit": "pM"}, {"measurement": "fold change (FC)", "setting": "Rhesus monkey [33]", "value": ">3"}, {"measurement": "Activity", "setting": "Rhesus monkey [34]", "value": 7.6, "unit": "%"}, {"measurement": "Ratio EC50", "setting": "Macaca mulatta", "value": 0.8}]}]}
